From ChEMBL document CHEMBL1128552, “8-Amino-3-benzyl-1,2,4-triazolo[4,3-a]pyrazines. Synthesis and anticonvulsant activity” (J Med Chem, 1995) come the findings set out here.

For orientation: ED50 means the dose that gives a 50% effect, or the effect in half of the subjects. Broadly, the logP is the decadic logarithm of the partition coefficient of the neutral form, usually between octanol and water. The term pKa denotes the pH at which an ionisable group is half protonated.

In series [1] the test system is Rattus norvegicus. Briefly: The compound was tested for anticonvulsant activity against Maximal Electroshock-Induced Seizures(MES) in Wistar male rat, after peroral administration. Type of series: functional. As to conditions: po. A digest of the protocol: (§1)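 Male Wistar rats (Charles River), maximal electroshock seizure test. Compounds given as solutions or fine dispersions in water or 0.5% methylcellulose; poorly soluble samples micronized. Initial screen at 25 mg/kg ip. ED50 is the dose protecting 50% against hind-limb extensor component, calculated by Miller–Tainter method. Either four doses with at least 12 animals each (with standard error), or three doses with six animals each.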
(The maximal electroshock test induces tonic seizures with an electrical stimulus.)

Series [2] relates to Rattus norvegicus. Briefly: The compound was tested for anticonvulsant activity against Maximal Electroshock-Induced Seizures(MES) in intraperitoneal administration. It is filed as functional. The conditions noted are these: ip. Summed up: as §1
A short description of series [3]: Lipophilicity was measured. Type of series: physicochemical. The conditions noted are these: octanol/water.
Series [4] in a line: Dissociation constant was measured. Type of series: physicochemical.

Structures are written as SMILES. Some results are limits rather than exact numbers.

In the case of `CNc1ncnc2c1ncn2Cc1ccccc1F` [BW-A78U], the 50% effective dose (ED50) in the series with Rattus norvegicus [1] was found to be 2.5 mg/kg; with Rattus norvegicus [2], 1.7 mg/kg. The lipophilicity (logP) in series [3] came to 1.86. For the same compound, the pKa in series [4] was 3.88.

Regarding `Nc1nccn2c(Cc3ccc(F)cc3)nnc12`, in the series on Rattus norvegicus [2], the ED50 is > 25 mg/kg.

Consider `CNc1nccn2c(Cc3c(F)cccc3F)nnc12`, for which the 50% effective dose (ED50) with Rattus norvegicus [1] came to 3 mg/kg; in the series on Rattus norvegicus [2], 2 mg/kg.

Take `Nc1ncnc2c1ncn2Cc1ccccc1F`: the ED50 in the series on Rattus norvegicus [1] is 12 mg/kg; in the series on Rattus norvegicus [2], 4.5 mg/kg.

Take `O=C1NC(=O)C(c2ccccc2)(c2ccccc2)N1` [PHENYTOIN]: the ED50 was found to be 20 mg/kg in the series with Rattus norvegicus [1] and 10 mg/kg in the series on Rattus norvegicus [2].

As for `CNc1nccn2c(Cc3cccc(F)c3)nnc12`, the ED50 was 20 mg/kg with Rattus norvegicus [1] and 4 mg/kg with Rattus norvegicus [2].

In the case of `Nc1nccn2c(Cc3ccccc3F)nnc12`, the ED50 came to 8 mg/kg with Rattus norvegicus [1] and 9 mg/kg in the series with Rattus norvegicus [2].

For the compound `CNc1nccn2c(Cc3cc(F)ccc3F)nnc12`, the ED50 in the series with Rattus norvegicus [1] was determined as 10 mg/kg; in the series on Rattus norvegicus [2] it was 4 mg/kg.

For `Nc1nccn2c(Cc3cccc(F)c3)nnc12`, the ED50 in the series on Rattus norvegicus [2] is > 25 mg/kg.

On to `CNc1nccn2c(Cc3ccccc3F)nnc12`, for which the values for the 50% effective dose (ED50) with Rattus norvegicus [1] and with Rattus norvegicus [2] were 2.6 mg/kg and 5 mg/kg, respectively. The compound further came in with a logP in series [3] of 1.56. Also, the pKa in series [4] was 4.02.

In turn, `CNc1nccn2c(Cc3ccc(F)cc3)nnc12` had an ED50 in the series with Rattus norvegicus [2] of 25 mg/kg.

`Nc1nccn2c(Cc3cc(F)ccc3F)nnc12`: the ED50 in the series with Rattus norvegicus [1] worked out at 20 mg/kg; with Rattus norvegicus [2] it was 7 mg/kg.

For `CNc1nccn2c(Cc3ccccc3)nnc12`, the ED50 in the series with Rattus norvegicus [1] came to 16 mg/kg; in the series on Rattus norvegicus [2] it was 6 mg/kg.

For the compound `Nc1nccn2c(Cc3c(F)cccc3F)nnc12`, the ED50 was 7 mg/kg in the series with Rattus norvegicus [1] and 4 mg/kg in the series with Rattus norvegicus [2].
